Test results as given in ChEMBL document CHEMBL3046871, “Antimicrobial and antiprotozoal activities of secondary metabolites from the fungus Eurotium repens” (Med Chem Res, 2012).
Values after ≈ are worked out from the molar mass of the structure shown. Active and inactive are the calls of the source. The calls are words filed in the database; no cut-off is given here.

Experiments:
Vero = assay: Cytotoxicity against Chlorocebus aethiops (African green monkey) Vero cells after 48 hr by neutral red assay; format: cell-based, Chlorocebus sabaeus
Plasmodium falciparum [1] = assay: Antimalarial activity against chloroquine-resistant Plasmodium falciparum W2 after 72 hr by plasmodial LDH assay; format: functional, organism-based
In short: (§1)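 Compounds dissolved in DMSO (2 mg/ml stock), serially diluted. Culture at 2% parasitemia and 2% hematocrit in RPMI 1640 with 10% human serum and 60 μg/ml amikacin, under 90% N2/5% O2/5% CO2, 37°C for 72 h. LDH read-out: Malstat reagent 30 min, then NBT/PES 1 h in dark, acetic acid stop, absorbance 650 nm. IC50 from dose–response curves. Chloroquine positive control; 0.25% DMSO vehicle.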

Plasmodium falciparum [2] = assay: Antimalarial activity against chloroquine-sensitive Plasmodium falciparum D6 after 72 hr by plasmodial LDH assay; format: functional, organism-based; in short: as §1
Leishmania donovani = assay: Antileishmanial activity against promastigote form of Leishmania donovani after 48 hr by alamar blue assay; format: functional, organism-based
In short: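 A 3-day-old promastigote culture grown in RPMI 1640 with 10% FCS at 26°C was diluted to 5 × 10^5/ml. Drug dilutions were made directly in the cell suspension, then incubated 48 h at 26°C. Growth was read by Alamar blue fluorescence (ex 544/em 590 nm). IC50 came from dose–response curves, with pentamidine and amphotericin B as standards.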

Staphylococcus aureus [3] = assay: Antibacterial activity against Staphylococcus aureus ATCC 29213 at 20 ug/ml; format: functional, organism-based
Pichia kudriavzevii [4] = assay: Antifungal activity against Pichia kudriavzevii ATCC 6258 at 20 ug/ml; format: functional, organism-based
Cryptococcus neoformans [5] = assay: Antifungal activity against Cryptococcus neoformans ATCC 90113 at 20 ug/ml; format: functional, organism-based
Aspergillus fumigatus = assay: Antifungal activity against Aspergillus fumigatus ATCC 204305; format: functional, organism-based
Candida albicans = assay: Antifungal activity against Candida albicans ATCC 90028; format: functional, organism-based
[6] = system: Mycobacterium intracellulare; assay: Antibacterial activity against Mycobacterium intracellulare ATCC 23068; format: functional, organism-based
Pseudomonas aeruginosa = assay: Antibacterial activity against Pseudomonas aeruginosa ATCC 27853; format: functional, organism-based
Escherichia coli = assay: Antibacterial activity against Escherichia coli ATCC 35218; format: functional, organism-based
Staphylococcus aureus [7] = assay: Antibacterial activity against methicillin-resistant Staphylococcus aureus ATCC 33591; format: functional, organism-based
Nakaseomyces glabratus [8] = assay: Antifungal activity against Candida glabrata ATCC 90030; format: functional, organism-based
Staphylococcus aureus [9] = assay: Antibacterial activity against Staphylococcus aureus ATCC 29213; format: functional, organism-based
Cryptococcus neoformans [10] = assay: Antifungal activity against Cryptococcus neoformans ATCC 90113; format: functional, organism-based
Staphylococcus aureus [11] = assay: Antibacterial activity against methicillin-resistant Staphylococcus aureus ATCC 33591 at 20 ug/ml; format: functional, organism-based
Nakaseomyces glabratus [12] = assay: Antifungal activity against Candida glabrata ATCC 90030 at 20 ug/ml; format: functional, organism-based
Pichia kudriavzevii [13] = assay: Antifungal activity against Pichia kudriavzevii ATCC 6258; format: functional, organism-based
[14] = Plasmodium falciparum, W2, 72 h, read-out: IC50
[15] = Plasmodium falciparum, D6, 72 h, read-out: IC50
[16] = Leishmania donovani, 48 h, read-out: IC50

CCCCC/C=C/c1c(O)cc(CC=C(C)C)c(O)c1CO
IC50 (Vero): Non-toxic | IC50 (Plasmodium falciparum [1]; [14]): 2.8 µg/mL (≈ 9.2 µM) | IC50 (Plasmodium falciparum [2]; [15]): 3 µg/mL (≈ 9.85 µM) | IC50 (Leishmania donovani; [16]): 19 µg/mL (≈ 62.4 µM) | Activity (Staphylococcus aureus [3]): inactive | Activity (Pichia kudriavzevii [4]): inactive | Activity (Cryptococcus neoformans [5]): inactive | Activity (Aspergillus fumigatus): inactive | Activity (Candida albicans): inactive | Activity [6]: inactive | Activity (Pseudomonas aeruginosa): inactive | Activity (Escherichia coli): inactive | IC50 (Staphylococcus aureus [7]): 12 µg/mL (≈ 39.3 µM) | IC50 (Nakaseomyces glabratus [8]): 7.17 µg/mL (≈ 23.6 µM)

CCC/C=C/c1cc2c(C=O)c(O)c(CC=C(C)C)cc2o1
IC50 (Vero): Non-toxic | IC50 (Plasmodium falciparum [1]; [14]): 2.8 µg/mL (≈ 9.38 µM) | IC50 (Plasmodium falciparum [2]; [15]): 3 µg/mL (≈ 10.1 µM) | Activity (Pichia kudriavzevii [4]): inactive | Activity (Aspergillus fumigatus): inactive | Activity (Candida albicans): inactive | Activity [6]: inactive | Activity (Pseudomonas aeruginosa): inactive | Activity (Escherichia coli): inactive | IC50 (Staphylococcus aureus [7]): 5.4 µg/mL (≈ 18.1 µM) | IC50 (Staphylococcus aureus [9]): 7.75 µg/mL (≈ 26 µM) | IC50 (Cryptococcus neoformans [10]): 5.31 µg/mL (≈ 17.8 µM) | IC50 (Nakaseomyces glabratus [8]): 1.13 µg/mL (≈ 3.79 µM)

Cc1c(O)cc(O)c2c1COC2=O [5,7-DIHYDROXY-4-METHYLPHTHALIDE]
IC50 (Vero): Non-toxic | IC50 (Plasmodium falciparum [1]): Not Active | IC50 (Plasmodium falciparum [2]): Not Active | IC50 (Leishmania donovani): Not Active | Activity (Staphylococcus aureus [11]): inactive | Activity (Staphylococcus aureus [3]): inactive | Activity (Pichia kudriavzevii [4]): inactive | Activity (Nakaseomyces glabratus [12]): inactive | Activity (Aspergillus fumigatus): inactive | Activity (Candida albicans): inactive | Activity [6]: inactive | Activity (Pseudomonas aeruginosa): inactive | Activity (Escherichia coli): inactive | IC50 (Cryptococcus neoformans [10]): 18.1 µg/mL (≈ 100 µM)

C[C@@H]1[C@H](O)[C@@H](C)/C=C/C=C/C=C/C=C/C=C/C=C/C=C/[C@H](O[C@@H]2O[C@H](C)[C@@H](O)[C@H](N)[C@@H]2O)C[C@@H]2O[C@](O)(C[C@@H](O)C[C@@H](O)[C@H](O)CC[C@@H](O)C[C@@H](O)CC(=O)O[C@H]1C)C[C@H](O)[C@H]2C(=O)O [AMPHOTERICIN B]
IC50 (Cryptococcus neoformans [10]): 1.23 µg/mL (≈ 1.33 µM) | IC50 (Pichia kudriavzevii [13]): 0.36 µg/mL (≈ 0.39 µM) | IC50 (Nakaseomyces glabratus [8]): 0.32 µg/mL (≈ 0.346 µM)

C/C=C/C=C/C=C/c1c(O)cc(CC=C(C)C)c(O)c1C=O [AUROGLAUCIN]
IC50 (Vero): Non-toxic | IC50 (Leishmania donovani; [16]): 7.5 µg/mL (≈ 25.1 µM) | Activity (Staphylococcus aureus [11]): inactive | Activity (Staphylococcus aureus [3]): inactive | Activity (Cryptococcus neoformans [5]): inactive | Activity (Aspergillus fumigatus): inactive | Activity (Candida albicans): inactive | Activity [6]: inactive | Activity (Pseudomonas aeruginosa): inactive | Activity (Escherichia coli): inactive | IC50 (Pichia kudriavzevii [13]): 10.9 µg/mL (≈ 36.6 µM) | IC50 (Nakaseomyces glabratus [8]): 7.33 µg/mL (≈ 24.6 µM)

CCC/C=C/C=C/c1c(O)cc(CC=C(C)C)c(O)c1C=O [DIHYDROAUROGLAUCIN]
IC50 (Vero): Non-toxic | IC50 (Plasmodium falciparum [1]): Not Active | IC50 (Plasmodium falciparum [2]): Not Active | IC50 (Leishmania donovani; [16]): 20 µg/mL (≈ 66.6 µM) | Activity (Staphylococcus aureus [11]): inactive | Activity (Staphylococcus aureus [3]): inactive | Activity (Pichia kudriavzevii [4]): inactive | Activity (Cryptococcus neoformans [5]): inactive | Activity (Aspergillus fumigatus): inactive | Activity (Candida albicans): inactive | Activity [6]: inactive | Activity (Pseudomonas aeruginosa): inactive | Activity (Escherichia coli): inactive | IC50 (Nakaseomyces glabratus [8]): 2.39 µg/mL (≈ 7.96 µM)

C=CC(C)(C)c1[nH]c2c(CC=C(C)C)cc(CC=C(C)C)cc2c1C[C@@H]1NC(=O)[C@H](C)NC1=O [ECHINULIN]
IC50 (Vero): Non-toxic | IC50 (Plasmodium falciparum [1]): Not Active | IC50 (Plasmodium falciparum [2]): Not Active | IC50 (Leishmania donovani): Not Active | Activity (Staphylococcus aureus [11]): inactive | Activity (Staphylococcus aureus [3]): inactive | Activity (Pichia kudriavzevii [4]): inactive | Activity (Cryptococcus neoformans [5]): inactive | Activity (Nakaseomyces glabratus [12]): inactive | Activity (Aspergillus fumigatus): inactive | Activity (Candida albicans): inactive | Activity [6]: inactive | Activity (Pseudomonas aeruginosa): inactive | Activity (Escherichia coli): inactive

CCCCCCCc1c(O)cc(CC=C(C)C)c(O)c1C=O [FLAVOGLAUCIN]
IC50 (Vero): Non-toxic | IC50 (Plasmodium falciparum [2]; [15]): 3 µg/mL (≈ 9.85 µM) | IC50 (Leishmania donovani; [16]): 23 µg/mL (≈ 75.6 µM) | Activity (Pichia kudriavzevii [4]): inactive | Activity (Cryptococcus neoformans [5]): inactive | Activity (Nakaseomyces glabratus [12]): inactive | Activity (Aspergillus fumigatus): inactive | Activity (Candida albicans): inactive | Activity [6]: inactive | Activity (Pseudomonas aeruginosa): inactive | Activity (Escherichia coli): inactive | IC50 (Staphylococcus aureus [7]): 10.4 µg/mL (≈ 34.2 µM) | IC50 (Staphylococcus aureus [9]): 14.3 µg/mL (≈ 47 µM)

CCCCC/C=C/c1c(O)cc(CC=C(C)C)c(O)c1C=O [TETRAHYDROAUROGLAUCIN]
IC50 (Vero): Non-toxic | IC50 (Plasmodium falciparum [1]; [14]): 2.3 µg/mL (≈ 7.61 µM) | IC50 (Plasmodium falciparum [2]; [15]): 2.8 µg/mL (≈ 9.26 µM) | IC50 (Leishmania donovani; [16]): 22 µg/mL (≈ 72.7 µM) | Activity (Staphylococcus aureus [11]): inactive | Activity (Pichia kudriavzevii [4]): inactive | Activity (Cryptococcus neoformans [5]): inactive | Activity (Aspergillus fumigatus): inactive | Activity (Candida albicans): inactive | Activity [6]: inactive | Activity (Pseudomonas aeruginosa): inactive | Activity (Escherichia coli): inactive | IC50 (Staphylococcus aureus [9]): 13.5 µg/mL (≈ 44.7 µM) | IC50 (Nakaseomyces glabratus [8]): 6.15 µg/mL (≈ 20.3 µM)
